Source: ChEMBL document CHEMBL2434937, “Monoamine oxidase inhibitory activity of 3,5-biaryl-4,5-dihydro-1H-pyrazole-1-carboxylate derivatives” (Eur J Med Chem, 2013)

How the values were obtained:
[1] = molecular target: T1, Amine oxidase [flavin-containing] A (Homo sapiens, UniProt P21397); test: Reversible inhibition of human recombinant MAO-A expressed in baculovirus infected […] insect cells at 300 nM incubated for 1 hr followed by compound washout by centrifugation-ultrafiltration method
T1 sequence (P21397 whole entry): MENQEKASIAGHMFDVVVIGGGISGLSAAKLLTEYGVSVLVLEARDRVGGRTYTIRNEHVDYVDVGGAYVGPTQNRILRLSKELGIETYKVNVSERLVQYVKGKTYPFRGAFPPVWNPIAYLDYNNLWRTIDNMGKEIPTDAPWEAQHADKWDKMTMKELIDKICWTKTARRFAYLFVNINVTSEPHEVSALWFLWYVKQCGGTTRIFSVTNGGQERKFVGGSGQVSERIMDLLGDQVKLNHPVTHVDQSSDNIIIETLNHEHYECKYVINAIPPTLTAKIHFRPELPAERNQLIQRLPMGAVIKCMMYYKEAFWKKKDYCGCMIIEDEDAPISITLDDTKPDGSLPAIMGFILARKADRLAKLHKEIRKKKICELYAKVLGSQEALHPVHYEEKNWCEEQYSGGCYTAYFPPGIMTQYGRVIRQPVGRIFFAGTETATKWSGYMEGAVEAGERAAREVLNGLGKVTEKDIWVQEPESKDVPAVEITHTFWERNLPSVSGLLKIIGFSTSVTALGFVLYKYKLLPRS
Procedure, shortened: (§1)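 Recombinant hMAO-A (baculovirus-infected BTI insect cells) preincubated with a single inhibitor concentration in 0.05 M sodium phosphate, pH 7.4, 1 h at 37°C. One aliquot kept at 4°C unwashed. Remainder ultrafiltered (30 kDa membrane, 9000x g, 20 min, 4°C), resuspended and spun twice more. Activity by Amplex Red/HRP H2O2 fluorescence. Percent inhibition vs vehicle controls, with and without washing.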

[2] = molecular target: T1, Amine oxidase [flavin-containing] A; test: Reversible inhibition of human recombinant MAO-A expressed in baculovirus infected […] insect cells at 300 nM after 1 hr by centrifugation-ultrafiltration method; procedure, shortened: as §1

O=C(NCCN1CCOCC1)c1ccc(Cl)cc1 [MOCLOBEMIDE]
inhibition at 0.3 µM [1]: 9.56% | inhibition at 0.3 µM [2]: 89%
